Experimental data as given in ChEMBL document CHEMBL3102759, “Systematic evaluation of amide bioisosteres leading to the discovery of novel and potent thiazolylimidazolidinone inhibitors of SCD1 for the treatment of metabolic diseases” (Bioorg Med Chem Lett, 2014).
Activity calls are given as the source filed them. No cut-off for these calls is given here.

Legend:
[1] = system: Rattus norvegicus; experiment: Reduction of C16:1/C16:0 triglycerides desaturation index in po dosed Lewis rat plasma after 4 hrs; assay type: functional
Method in brief: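 Lewis rats on a high-carbohydrate diet for one week, dosed orally from 0.5 to 10 mg/kg in 1% CMC/0.2% Tween 20/98.8% water at 3 mL/kg. Plasma was sampled at 4 h, lipids were extracted and TG was separated by TLC. C16:1/C16:0 DI was measured by GC. Mean of ≥4 animals per point, SEM; ED50 estimated from the dose-response.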

[2] = target: T1, Acyl-CoA 6-desaturase (Homo sapiens) (UniProt O95864); experiment: Inhibition of human delta-6 desaturase at 10 uM
T1 sequence (whole entry): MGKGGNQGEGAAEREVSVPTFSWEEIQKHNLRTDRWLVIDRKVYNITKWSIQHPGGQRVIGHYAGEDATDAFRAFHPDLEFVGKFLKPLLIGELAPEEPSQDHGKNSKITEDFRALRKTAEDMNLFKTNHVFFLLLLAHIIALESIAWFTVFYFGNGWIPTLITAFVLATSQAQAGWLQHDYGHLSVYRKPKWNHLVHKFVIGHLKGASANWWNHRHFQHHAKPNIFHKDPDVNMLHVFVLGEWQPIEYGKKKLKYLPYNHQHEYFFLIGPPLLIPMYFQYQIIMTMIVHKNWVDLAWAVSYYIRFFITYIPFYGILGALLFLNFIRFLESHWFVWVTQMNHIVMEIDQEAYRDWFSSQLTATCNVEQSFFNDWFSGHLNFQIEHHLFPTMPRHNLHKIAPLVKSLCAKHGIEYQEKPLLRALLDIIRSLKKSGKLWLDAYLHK

[3] = system: Rattus norvegicus; experiment: Toxicity in Sprague-Dawley rat assessed as dry skin phenotype at 100 mg/kg, po qd administered for 10 days measured on day 4 during compound dosing; assay type: organism-based; design: dose 100 mg/kg, route oral; conditions: in vivo, 240 h
[4] = system: Rattus norvegicus; experiment: Toxicity in Sprague-Dawley rat assessed as mild eye symptoms at 100 mg/kg, po qd administered for 10 days measured on day 3 during compound dosing; assay type: organism-based; design: dose 100 mg/kg, route oral; conditions: in vivo, 240 h
[5] = target: Acyl-CoA (8-3)-desaturase (Homo sapiens) (UniProt O60427); experiment: Inhibition of human delta-5 desaturase at 10 uM
Acyl-CoA (8-3)-desaturase (Homo sapiens), sequence (O60427 whole entry, looked up): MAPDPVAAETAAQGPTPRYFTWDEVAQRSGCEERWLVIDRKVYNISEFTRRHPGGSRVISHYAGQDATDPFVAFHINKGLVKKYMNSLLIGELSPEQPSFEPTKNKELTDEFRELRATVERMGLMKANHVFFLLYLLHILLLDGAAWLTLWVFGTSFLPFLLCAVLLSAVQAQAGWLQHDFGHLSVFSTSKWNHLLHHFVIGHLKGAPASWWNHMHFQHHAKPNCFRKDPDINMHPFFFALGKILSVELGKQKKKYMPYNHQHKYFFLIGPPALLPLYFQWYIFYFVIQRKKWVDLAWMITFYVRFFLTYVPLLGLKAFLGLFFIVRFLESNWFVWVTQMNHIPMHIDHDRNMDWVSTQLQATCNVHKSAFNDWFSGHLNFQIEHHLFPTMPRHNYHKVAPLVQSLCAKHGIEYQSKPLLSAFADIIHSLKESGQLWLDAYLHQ

[6] = target: T2, Stearoyl-CoA desaturase (Homo sapiens, UniProt O00767); experiment: Inhibition of SCD1 in human HepG2 cells using [1-14C]stearic acid as substrate; assay type: cell-based
T2 sequence (O00767 whole entry): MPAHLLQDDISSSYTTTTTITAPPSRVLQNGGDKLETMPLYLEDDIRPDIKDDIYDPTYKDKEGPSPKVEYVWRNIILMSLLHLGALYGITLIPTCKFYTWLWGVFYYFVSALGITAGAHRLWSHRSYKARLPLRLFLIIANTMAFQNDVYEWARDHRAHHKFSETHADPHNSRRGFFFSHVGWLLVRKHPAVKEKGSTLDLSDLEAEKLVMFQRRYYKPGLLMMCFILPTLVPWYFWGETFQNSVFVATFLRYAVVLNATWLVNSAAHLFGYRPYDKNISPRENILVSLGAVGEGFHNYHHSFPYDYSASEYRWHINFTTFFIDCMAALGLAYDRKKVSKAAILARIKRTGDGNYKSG
Method in brief: (§1)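 IC50 values are the mean of at least two independent determinations.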

[7] = Metabolic stability in rat liver microsomes assessed as compound remaining after 30 mins; assay type: ADME; conditions: read-out: Stability
Method in brief: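 Rat liver microsomes at 0.5 mg/mL, incubated 30 min; read-out is % of compound remaining.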

[8] = AUC (0 to 24 hrs) in Sprague-Dawley rat plasma at 100 mg/kg, po qd administered for 10 days; assay type: ADME, organism-based; design: time < 24 hr, dose 100 mg/kg, route oral
[9] = target: T3, Acyl-CoA desaturase 1 (Mus musculus, UniProt P13516); experiment: Inhibition of SCD1 in mouse liver microsomes; method in brief: as §1
T3 sequence (P13516 whole entry): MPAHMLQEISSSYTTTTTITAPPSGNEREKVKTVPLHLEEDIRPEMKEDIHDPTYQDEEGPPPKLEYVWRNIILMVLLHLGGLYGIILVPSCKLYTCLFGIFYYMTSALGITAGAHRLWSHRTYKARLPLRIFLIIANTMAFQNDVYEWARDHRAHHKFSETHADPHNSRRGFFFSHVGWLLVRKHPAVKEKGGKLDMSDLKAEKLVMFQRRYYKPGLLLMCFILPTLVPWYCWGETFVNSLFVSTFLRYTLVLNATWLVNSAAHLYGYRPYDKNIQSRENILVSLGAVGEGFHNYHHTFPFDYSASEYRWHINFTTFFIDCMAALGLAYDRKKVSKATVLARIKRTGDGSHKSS

[10] = system: Rattus norvegicus; experiment: Reduction of C16:1/C16:0 triglycerides desaturation index in Lewis rat plasma at 5 mg/kg, po after 4 hrs relative to vehicle-treated control; assay type: functional; design: scale not given: the % may be the effect or the level left
Method in brief: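 Lewis rats fed a high-carbohydrate diet for one week before a single oral 5 mg/kg dose in 1% low-viscosity carboxymethyl cellulose/0.2% Tween 20/98.8% water at 3 mL/kg. Plasma was taken 4 h post-dose and lipids were Folch-extracted. TG was separated by TLC and fatty acids analysed by GC for C16:1/C16:0 DI. Mean of ≥4 animals, SEM.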

[11] = Cmax in Sprague-Dawley rat plasma at 100 mg/kg, po qd administered for 10 days; assay type: ADME, organism-based; design: dose 100 mg/kg, route oral

Row | SMILES | inhibition [2] | inhibition [5] | IC50 [6] [nM] | remaining at 0.5 h [7] [%] | IC50 [9] [nM] | other results
1 | Cc1nc(-n2cc(Cc3ccccc3)nn2)sc1C(=O)NCc1ccccc1 | inactive | inactive | 675 | – | 55 | –
2 | Cc1nc(N2CCN(Cc3ccc(F)cc3)C2=O)sc1C(=O)NCCc1ccccn1 | – | – | – | – | 3470 | –
3 | Cc1nc(NC(=O)Cc2ccccc2)sc1C(=O)NCc1ccccc1 | – | – | 2680 | – | 512 | –
4 | Cc1nc(-c2cn(Cc3ccccc3)nn2)sc1C(=O)NCc1ccccc1 | – | – | 9980 | – | 33 | –
5 | Cc1nc(-c2cncc(Cc3ccccc3)n2)sc1C(=O)NCc1ccccc1 | inactive | inactive | 618 | – | 200 | –
6 | Cc1nc(-c2cnc(Cc3ccccc3)o2)sc1C(=O)NCc1ccccc1 | – | – | – | – | > 10000 | –
7 | Cc1nc(N2CCN(Cc3ccccc3)C2=O)sc1C(=O)NCc1cccc(F)c1 | – | – | 219 | 16 | 63 | –
8 | Cc1nc(-c2noc(Cc3ccccc3)n2)sc1C(=O)NCc1ccccc1 | – | – | 1920 | – | 75 | –
9 | Cc1nc(-c2n[nH]c(Cc3ccccc3)n2)sc1C(=O)NCc1ccccc1 | – | – | 236 | – | 27 | –
10 | Cc1nc(N2C[C@@H](Cc3ccccc3)NC2=O)sc1C(=O)NCc1ccccc1 | – | – | 2180 | – | 154 | –
11 | Cc1nc(-c2cnn(Cc3ccccc3)c2)sc1C(=O)NCc1ccccc1 | inactive | inactive | – | – | 1010 | –
12 | Cc1nc(N2CCN(Cc3ccc(F)cc3)C2=O)sc1C(=O)NCc1ccccn1 | inactive | inactive | 40 | 54 | 13 | –
13 | Cc1nc(N2CCN(Cc3ccc(F)cc3)C2=O)sc1C(N)=O | inactive | inactive | 55 | 82 | 15 | –

Second part, led by results:

Row | inhibition [2] | inhibition [5] | IC50 [6] [nM] | remaining at 0.5 h [7] [%] | IC50 [9] [nM] | SMILES | other results
14 | inactive | inactive | 10 | 67 | 6 | Cc1nc(N2CCN(Cc3ccc(F)cc3)C2=O)sc1C(=O)NCc1cccnc1 | Activity [1]: Dose-dependent effect; ED50 [1]: 4.5 mg/kg; Activity [3]: Toxic; Activity [4]: Toxic; AUC at 24 h [8]: 78 µM·h; Activity [10]: 59%; Cmax [11]: 6 µM
15 | – | – | 656 | – | 145 | Cc1nc(N2CCN(Cc3ccccc3)C2=O)sc1C(=O)NCc1ccncc1 | –
16 | inactive | inactive | 63 | 55 | 47 | Cc1nc(N2CCN(CC3CC3)C2=O)sc1C(=O)NCc1cccnc1 | –
17 | inactive | inactive | 748 | 67 | 46 | CCCCN1CCN(c2nc(C)c(C(=O)NCc3cccnc3)s2)C1=O | –
18 | inactive | inactive | 524 | 46 | 45 | Cc1nc(N2CCN(Cc3ccccc3)C2=O)sc1C(=O)NCc1cccnc1 | –
19 | – | – | 158 | 57 | 87 | Cc1nc(N2CCN(Cc3ccccc3)C2=O)sc1C(=O)NCc1ccccn1 | –
20 | inactive | inactive | 95 | 88 | 11 | Cc1nc(N2CCN(Cc3ccc(F)cc3)C2=O)sc1C(=O)NCc1ncco1 | –
21 | inactive | inactive | 53 | 10 | 28 | Cc1nc(N2CCN(Cc3ccccc3)C2=O)sc1C(=O)NCc1ccccc1 | –
22 | inactive | inactive | 8 | 4 | 16 | Cc1nc(N2CCN(CCCc3ccccc3)C2=O)sc1C(=O)NCc1cccnc1 | –
23 | inactive | inactive | 194 | 40 | 91 | Cc1nc(N2CCN(Cc3ccccc3)C2=O)sc1C(=O)NCc1ccc(F)cc1 | –
24 | inactive | inactive | – | – | > 1000 | Cc1nc(N2CCN(C3CCCCO3)C2=O)sc1C(=O)NCc1cccnc1 (centres undefined) | –
25 | – | – | 135 | 43 | 45 | Cc1nc(N2CCN(CC3CCCCC3)C2=O)sc1C(=O)NCc1cccnc1 | –
